In ChEMBL document CHEMBL1137702, “Identification of hydrolytically stable and selective P2Y(1) receptor agonists” (Eur J Med Chem, 2009):

What was measured:
[1] = biological target: P2Y purinoceptor 2 (Homo sapiens, UniProt P41231); assay: Agonist activity at human P2Y2 receptor expressed in human 1321N1 cells assessed as increase in intracellular calcium concentration by dual-excitation spectrofluorimetric analysis; assay type: functional, cell-based
Method in brief: (§1)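 1321N1 astrocytoma cells stably expressing the receptor (turkey P2Y1, human P2Y2, human P2Y4, rat P2Y6) were grown with G-418 selection. Fura-2-loaded cell suspensions were exposed at 37 °C in 10 mM HEPES-buffered saline pH 7.4 with 1 mM CaCl2 and 1 mM MgCl2. Peak [Ca2+]i rise was measured over a range of concentrations to derive EC50.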

[2] = biological target: P2Y purinoceptor 4 (Homo sapiens, UniProt P51582); assay: Agonist activity at human P2Y4 receptor expressed in human 1321N1 cells assessed as increase in intracellular calcium concentration by dual-excitation spectrofluorimetric analysis; assay type: functional, cell-based; method in brief: as §1
Chain of P2Y purinoceptor 4 (P51582 whole entry): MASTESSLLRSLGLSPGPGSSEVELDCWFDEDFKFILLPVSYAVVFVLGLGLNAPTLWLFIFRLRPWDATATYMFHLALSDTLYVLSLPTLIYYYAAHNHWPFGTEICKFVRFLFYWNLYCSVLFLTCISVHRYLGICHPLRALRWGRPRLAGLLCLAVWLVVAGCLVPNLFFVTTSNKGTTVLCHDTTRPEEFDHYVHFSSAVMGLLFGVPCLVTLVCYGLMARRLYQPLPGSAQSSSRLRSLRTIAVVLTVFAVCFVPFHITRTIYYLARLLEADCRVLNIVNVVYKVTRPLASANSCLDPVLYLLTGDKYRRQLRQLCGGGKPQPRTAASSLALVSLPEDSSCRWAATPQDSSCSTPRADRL

[3] = biological target: T1, P2Y purinoceptor 1 (Meleagris gallopavo, UniProt P49652); assay: Agonist activity at turkey P2Y1 receptor expressed in human 1321N1 cells assessed as increase in intracellular calcium concentration by dual-excitation spectrofluorimetric analysis; assay type: functional, cell-based
T1 sequence (P49652 whole entry): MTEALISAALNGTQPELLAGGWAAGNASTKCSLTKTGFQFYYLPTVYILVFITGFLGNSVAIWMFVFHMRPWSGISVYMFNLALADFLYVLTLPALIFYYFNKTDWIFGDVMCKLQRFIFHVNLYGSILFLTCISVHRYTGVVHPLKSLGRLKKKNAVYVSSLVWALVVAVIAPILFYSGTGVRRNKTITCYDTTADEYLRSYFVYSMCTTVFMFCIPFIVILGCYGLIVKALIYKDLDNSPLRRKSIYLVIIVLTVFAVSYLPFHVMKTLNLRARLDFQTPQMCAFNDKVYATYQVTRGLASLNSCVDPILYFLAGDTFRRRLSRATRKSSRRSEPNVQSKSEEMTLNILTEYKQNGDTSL

[4] = biological target: T1, P2Y purinoceptor 1; assay: Antagonist activity at turkey P2Y1 receptor expressed in human 1321N1 cells assessed as inhibition of 2-MeS-ADP-induced increase in intracellular calcium concentration by dual-excitation spectrofluorimetric analysis; assay type: functional, cell-based
Method in brief: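 Fura-2-loaded suspensions of stably transfected 1321N1 cells were assayed at 37 °C in HEPES-buffered saline pH 7.4 with 1 mM Ca2+ and Mg2+. […] [Ca2+]i was read by dual-excitation spectrofluorometry.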

[5] = system: Serum; assay: (§2) Metabolic stability in human serum assessed as hydrolysis half life at 40 mM measured for 6 days by HPLC; assay type: ADME, cell-free; details: 144 h, 40000 µM
[6] = biological target: P2Y purinoceptor 6 (Rattus norvegicus, UniProt Q63371); assay: Agonist activity at rat P2Y6 receptor expressed in human 1321N1 cells assessed as increase in intracellular calcium concentration by dual-excitation spectrofluorimetric analysis; assay type: functional, cell-based; method in brief: as §1
Chain of P2Y purinoceptor 6 (Q63371 whole entry): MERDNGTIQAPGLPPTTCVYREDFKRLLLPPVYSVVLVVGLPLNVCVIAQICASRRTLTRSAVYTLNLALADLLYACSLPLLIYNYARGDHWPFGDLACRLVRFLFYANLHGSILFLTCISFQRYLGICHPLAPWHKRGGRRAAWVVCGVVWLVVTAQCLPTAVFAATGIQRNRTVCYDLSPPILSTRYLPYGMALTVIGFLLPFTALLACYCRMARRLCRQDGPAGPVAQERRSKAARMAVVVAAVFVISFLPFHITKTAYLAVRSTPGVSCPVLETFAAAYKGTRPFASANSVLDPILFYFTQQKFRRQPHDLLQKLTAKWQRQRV

[7] = Chemical stability assessed as hydrolysis half life at 1.6 mg at pH 1.4 measured at 7 to 17 hrs interval for 5 days by HPLC-MS analysis; assay type: physicochemical
Method in brief: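 1.6 mg in 0.2 M HCl/KCl buffer with pH brought to 1.4, held at 37 °C. Sampled at 7–17 h intervals for 5 days by HPLC-ESI-MS on C18 with TEAA/MeOH gradient. Peak area versus time was fit to pseudo-first-order decay for t1/2.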

[8] = Stability at 77 ug/ml after 30 mins by HPLC in presence of calf intestine alkaline phosphatase; assay type: ADME; details: cattle, isolated protein, 0.5 h
[9] = Dissociation constant, pKa of the compound; assay type: physicochemical
[10] = biological target: P2Y purinoceptor 1 (Rattus norvegicus, UniProt P49651); assay: Agonist activity at rat pancreas P2Y1 receptor assessed as enhancement of insulin secretion; assay type: functional
Chain of P2Y purinoceptor 1 (Rattus norvegicus, UniProt P49651) (P49651 whole entry): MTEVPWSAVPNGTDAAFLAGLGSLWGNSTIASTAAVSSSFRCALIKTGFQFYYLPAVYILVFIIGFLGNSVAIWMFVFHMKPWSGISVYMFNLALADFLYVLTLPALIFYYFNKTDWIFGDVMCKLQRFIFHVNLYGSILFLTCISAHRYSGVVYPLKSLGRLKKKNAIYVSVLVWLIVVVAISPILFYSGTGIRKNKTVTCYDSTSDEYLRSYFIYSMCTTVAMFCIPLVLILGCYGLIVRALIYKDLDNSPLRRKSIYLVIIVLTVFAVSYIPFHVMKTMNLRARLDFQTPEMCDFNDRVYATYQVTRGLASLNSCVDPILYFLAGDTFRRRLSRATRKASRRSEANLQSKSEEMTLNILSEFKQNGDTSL

[11] = Chemical stability at physiological pH at 37 deg C assessed as hydrolysis half life by 31P NMR analysis; assay type: physicochemical
[12] = Chemical stability assessed as hydrolysis half life at pH 1.4 by 31P NMR analysis; assay type: physicochemical; details: buffer
[13] = system: alkaline phosphatase; assay: Stability assessed as drug remaining after 12 mins by HPLC-MS analysis in presence of calf intestine alkaline phosphatase; assay type: ADME; details: cattle, read-out: Stability
[14] = Stability after 100 mins by HPLC-MS analysis in presence of calf intestine alkaline phosphatase; assay type: ADME; details: cattle, isolated protein
[15] = as §2; assay type: ADME, cell-free
[16] = biological target: P2Y purinoceptor 1 (Rattus norvegicus) (UniProt P49651); assay: Agonist activity at rat pancreas P2Y1 receptor assessed as enhancement of insulin secretion relative to basal level; assay type: functional
Chain of P2Y purinoceptor 1 (Rattus norvegicus) (P49651 whole entry): as above

[17] = biological target: T2, Ectonucleoside triphosphate diphosphohydrolase 1 (Bos taurus) (UniProt O18956); assay: Activity of bovine spleen NTPDase 1 assessed as drug hydrolysis at 100 uM after 7 mins by malachite green colorimetric assay relative to ATP; assay type: tissue-based; set-up: scale not given: the % may be the effect or the level left
T2 sequence (whole entry): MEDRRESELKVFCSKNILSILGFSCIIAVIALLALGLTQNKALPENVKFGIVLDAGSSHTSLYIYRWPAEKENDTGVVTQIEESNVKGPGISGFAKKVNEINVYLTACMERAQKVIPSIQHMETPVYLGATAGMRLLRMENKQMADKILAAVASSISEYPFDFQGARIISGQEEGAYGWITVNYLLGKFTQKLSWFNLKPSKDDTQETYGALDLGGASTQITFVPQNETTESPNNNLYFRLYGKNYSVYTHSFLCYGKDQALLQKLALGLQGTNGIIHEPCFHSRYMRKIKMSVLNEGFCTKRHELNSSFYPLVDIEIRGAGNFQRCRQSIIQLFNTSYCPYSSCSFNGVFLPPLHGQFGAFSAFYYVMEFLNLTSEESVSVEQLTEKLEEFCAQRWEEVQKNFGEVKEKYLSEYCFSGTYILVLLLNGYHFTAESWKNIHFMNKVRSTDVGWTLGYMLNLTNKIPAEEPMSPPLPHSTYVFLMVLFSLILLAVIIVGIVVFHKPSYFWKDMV

[18] = system: Serum; assay: Metabolic stability in human serum assessed as hydrolysis half life at 0.25 mM measured for 18 hrs by HPLC; assay type: ADME, cell-free; details: 250 µM
Method in brief: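 Serum from healthy-donor whole blood (12 h at 4 °C, spun 1500 × g for 15 min, stored at −80 °C) was diluted 1:3 in RPMI-1640 and incubated with the nucleotide at 37 °C. Samples were acid-quenched (0.6 M HCl), spun, neutralised with 4 M KOH and freeze-dried. They were run on C18 HPLC with a KH2PO4 pH 4.5/acetonitrile gradient. t1/2 came from the change in peak integration over time.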

Chain of P2Y purinoceptor 2 (P41231 whole entry): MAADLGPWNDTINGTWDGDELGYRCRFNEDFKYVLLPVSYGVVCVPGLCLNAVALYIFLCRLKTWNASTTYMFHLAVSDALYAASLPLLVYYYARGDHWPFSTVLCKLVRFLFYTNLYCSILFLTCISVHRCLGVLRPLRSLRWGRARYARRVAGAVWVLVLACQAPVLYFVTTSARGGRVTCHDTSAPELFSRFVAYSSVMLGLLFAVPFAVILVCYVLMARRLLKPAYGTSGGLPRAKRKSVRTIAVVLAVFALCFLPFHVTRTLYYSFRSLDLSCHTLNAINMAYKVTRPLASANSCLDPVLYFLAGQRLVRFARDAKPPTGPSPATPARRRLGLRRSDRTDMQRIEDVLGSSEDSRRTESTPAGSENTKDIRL

Q: For `O=c1ccn([C@@H]2O[C@H](COP(=O)(O)OP(=O)(O)OP(=O)(O)O)[C@@H](O)[C@H]2O)c(=O)[nH]1` [URIDINE TRIPHOSPHATE], which EC50 [1] is on record?
A: 640 nM

Q: What about the EC50 [2] of the same compound?
A: 480 nM

Q: With `Nc1ncnc2c1ncn2[C@@H]1O[C@H](COP(=O)(O)OP(=O)(O)O)[C@@H](O)[C@H]1O` [ADENOSINE DIPHOSPHATE] as the compound, how does the EC50 [3] read?
A: 100 nM

Q: Which EC50 [4] does the source give for `BP(=O)(OC[C@H]1O[C@@H](n2cnc3c(N)ncnc32)[C@H](O)[C@@H]1O)OP(=O)(O)CP(=O)(O)O` (some centres undefined) here?
A: Not Active

Q: Which results are given for `BP(=O)(OC[C@H]1O[C@@H](n2cnc3c(N)nc(SC)nc32)[C@H](O)[C@@H]1O)OP(=O)(O)CP(=O)(O)O` (single isomer, unassigned; diastereomer A)?
A: Stability [5]: Stable; EC50 ([6]; 1321-n1): Not Active

Q: Which results are given for `BP(=O)(OC[C@H]1O[C@@H](n2cnc3c(N)ncnc32)[C@H](O)[C@@H]1O)OP(=O)(O)CP(=O)(O)O` (single isomer, unassigned; diastereomer B)?
A: half-life [7]: 19 h; Stability [8]: Stable

Q: With `CSc1nc(N)c2ncn([C@@H]3O[C@H](COP(=O)(O)OP(=O)(O)O)[C@@H](O)[C@H]3O)c2n1` as the compound, how does the pKa [9] read?
A: 6.5

Q: With `BP(=O)(OC[C@H]1O[C@@H](n2cnc3c(N)nc(SC)nc32)[C@H](O)[C@@H]1O)OP(=O)(O)OP(=O)(O)O` (single isomer, unassigned; diastereomer A) [listing 1 of 2 here] as the compound, how does the EC50 [10] read?
A: 28 nM

Q: And the half-life [11]?
A: 1400 h

Q: What about the half-life [12] of the same compound?
A: 5.9 h

Q: And the remaining at 0.2 h [13]?
A: 40%

Q: And the Stability [14]?
A: Unstable

Q: Which half-life [7] does the source give for `BP(=O)(OC[C@H]1O[C@@H](n2cnc3c(N)nc(SC)nc32)[C@H](O)[C@@H]1O)OP(=O)(O)CP(=O)(O)O` (single isomer, unassigned; diastereomer B) here?
A: 14.5 h

Q: What about the half-life at 40000 µM [15] of the same compound?
A: 71.9 h

Q: What about the Stability [8] of the same compound?
A: Stable

Q: And the EC50 [3]?
A: 17200 nM

Q: For `BP(=O)(OC[C@H]1O[C@@H](n2cnc3c(N)nc(SC)nc32)[C@H](O)[C@@H]1O)OP(=O)(O)OP(=O)(O)O` (single isomer, unassigned; diastereomer A) [listing 2 of 2 here], which fold change (FC) [16] is on record?
A: 9

Q: And the Activity [17]?
A: 14%

Q: With `BP(=O)(OC[C@H]1O[C@@H](n2cnc3c(N)nc(SC)nc32)[C@H](O)[C@@H]1O)OP(=O)(O)OP(=O)(O)O` (single isomer, unassigned; diastereomer B) as the compound, how does the Activity [17] read?
A: 59%

Q: For `O=c1ccn([C@@H]2O[C@H](COP(=O)(O)OP(=O)(O)O)[C@@H](O)[C@H]2O)c(=O)[nH]1` [URIDINE_DIPHOSPHATE], which EC50 ([6]; read-out: EC50) is on record?
A: 200 nM

Q: What does the source list for `Nc1ncnc2c1ncn2[C@@H]1O[C@H](COP(=O)(O)OP(=O)(O)OP(=O)(O)O)[C@@H](O)[C@H]1O` [ADENOSINE TRIPHOSPHATE]?
A: t1/2 [18]: 3.6 h; t1/2 [5]: 7.7 h
